Laboratory results: ChEMBL document CHEMBL4138127, “Synthesis and evaluation of new pyridyl/pyrazinyl thiourea derivatives: Neuroprotection against amyloid-β-induced toxicity” (Eur J Med Chem, 2017)

Key:
Mus musculus [1] = species: Mus musculus; assay: Inhibition of amyloid beta (1 to 42)-induced mPTP opening in mouse HT22 cells assessed as reduction in mitochondrial membrane potential loss by measuring green to red fluorescence ratio at 5 uM preincubated for 10 mins followed by amyloid beta (1 to 42) addition measured every 1 hr for 3 hrs by JC1 staining based fluorescence assay relative to control; assay type: cell-based
In short: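 HT-22 cells were seeded at 30,000 per well the day before and loaded with JC-1 (7.5 µM final) in phenol red-free Opti-MEM for 1 h 15 min at 37 °C, then PBS-washed. Compound solution (5 µM in Opti-MEM) was added for 10 min at 37 °C, followed by Aβ1-42 solution (5 µM). Red (ex/em 530/580) and green (485/530) fluorescence were read hourly for 3 h. Green/red ratio change was normalized to vehicle control as 100%.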

Mus musculus [2] = species: Mus musculus; assay: Inhibition of mPTP opening in mouse HT22 cells assessed as protection against amyloid beta (1 to 42)-induced toxicity by measuring cell viability at 5 uM preincubated for 10 mins followed by amyloid beta (1 to 42) addition measured after 24 hrs by MTT assay (reference value: 50 to 70%); assay type: cell-based
In short: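 HT-22 cells were seeded at 5000 per well the day before. Compound was added as a 10 µM solution for 10 min at 37 °C, then an equal volume of 10 µM Aβ1-42 was added, and cells were incubated 24 h at 37 °C. The table footnote states 5 µM of each. Viability was read by MTT (2 h, acidic Triton/isopropanol solubilization, A570). Protection was scaled to vehicle + Aβ as 0% and vehicle alone as 100%.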

[3] = Cytotoxicity against mouse HT22 cells assessed as cell viability at 5 uM after 24 hrs by MTT assay relative to control; assay type: cell-based, HT-22; settings: read-out: Activity
In short: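 HT-22 mouse hippocampal cells were grown in DMEM with 10% FBS and penicillin/streptomycin at 37 °C under 5% CO2, seeded at 5000 per well and exposed to 5 µM compound for 24 h at 37 °C. MTT was added for 2 h, then formazan was dissolved in 10% Triton X-100/isopropanol/0.1 M HCl for 1 h at room temperature. A570 was read and vehicle control OD subtracted to give viability.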

ATP synthase = assay: Inhibition of ATP synthase in mouse HT22 cells assessed as ATP production at 5 uM after 7 hrs by luciferase based assay relative to control; assay type: cell-based; parameters: scale not given: the % may be the effect or the level left; settings: read-out: Activity
In short: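 HT-22 cells were seeded at 10,000 per well one day before, then given 5 µM compound for 7 h at 37 °C. After PBS washes, cells were lysed in 1% Triton X-100 in TBST. Protein was measured by BCA, and equal lysate amounts were assayed for ATP with a luciferase-based kit. Vehicle control was subtracted and percent inhibition was calculated relative to vehicle control ATP.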

Compound: CCNC(=S)Nc1ncccc1OCc1ccccc1Cl
- Ratio (Mus musculus [1]): 94.1%

Compound: CC(C)(C)NC(=S)Nc1ncccc1OCc1cccc(F)c1
- Ratio (Mus musculus [1]): 123%

Compound: Cc1ccc(NC(=S)Nc2nccnc2OCc2cccc(F)c2)cc1
- Activity (Mus musculus [2]): 69.3%
- Ratio (Mus musculus [1]): 4.6%
- viability at 24 h, 5 µM [3]: 96.4%
- activity at 7 h, 5 µM (ATP synthase): 102%

Compound: S=C(Nc1ncccc1OCc1cccc(Cl)c1)Nc1cccc2ccccc12
- Activity (Mus musculus [2]): 18.6%
- Ratio (Mus musculus [1]): 26%
- viability at 24 h, 5 µM [3]: 123%
- activity at 7 h, 5 µM (ATP synthase): 107%

Compound: S=C(Nc1cccc(Cl)c1)Nc1nccnc1OCc1ccccc1Cl
- Activity (Mus musculus [2]): 29.6%
- Ratio (Mus musculus [1]): 30.8%
- viability at 24 h, 5 µM [3]: 114%
- activity at 7 h, 5 µM (ATP synthase): 98%

Compound: Cc1ccc(NC(=S)Nc2ncccc2OCc2ccccc2Cl)cc1
- Activity (Mus musculus [2]): 6.6%
- Ratio (Mus musculus [1]): 13%
- viability at 24 h, 5 µM [3]: 93.5%
- activity at 7 h, 5 µM (ATP synthase): 102%

Compound: CC(C)NC(=S)Nc1ncccc1OCc1ccccc1Cl
- Activity (Mus musculus [2]): -6.7%
- Ratio (Mus musculus [1]): 31.7%
- viability at 24 h, 5 µM [3]: 99.3%
- activity at 7 h, 5 µM (ATP synthase): 93.7%

Compound: CC(C)(C)NC(=S)Nc1ncccc1OCc1cccc(Cl)c1
- Ratio (Mus musculus [1]): 112%

Compound: CCNC(=S)Nc1ncccc1OCc1ccccc1
- Ratio (Mus musculus [1]): 66.8%

Compound: CC(C)(C)NC(=S)Nc1ncccc1OCc1ccccc1
- Ratio (Mus musculus [1]): 91%

Compound: Fc1cccc(COc2cccnc2NC(=S)Nc2cccc3ccccc23)c1
- Activity (Mus musculus [2]): 48.2%
- Ratio (Mus musculus [1]): 16.7%
- viability at 24 h, 5 µM [3]: 102%
- activity at 7 h, 5 µM (ATP synthase): 100%

Compound: Cc1ccc(NC(=S)Nc2ncccc2OCc2ccccc2)cc1
- Ratio (Mus musculus [1]): 23.3%
- activity at 7 h, 5 µM (ATP synthase): 66%

Compound: CC(C)NC(=S)Nc1ncccc1OCc1cccc(F)c1
- Ratio (Mus musculus [1]): 86%

Compound: CC(C)NC(=S)Nc1nccnc1OCc1cccc(F)c1
- Ratio (Mus musculus [1]): 43.1%

Compound: CC(C)NC(=S)Nc1ncccc1OCc1ccccc1
- Ratio (Mus musculus [1]): 45.2%

Compound: CCNC(=S)Nc1ncccc1OCc1cccc(F)c1
- Ratio (Mus musculus [1]): 88.7%

Compound: S=C(NCc1ccccc1)Nc1ncccc1OCc1ccccc1
- Ratio (Mus musculus [1]): 75.3%

Compound: S=C(Nc1ncccc1OCc1ccccc1)Nc1cccc2ccccc12
- Ratio (Mus musculus [1]): 17.1%
- activity at 7 h, 5 µM (ATP synthase): 65%

Compound: CC(C)(C)NC(=S)Nc1nccnc1OCc1cccc(F)c1
- Activity (Mus musculus [2]): 13.2%
- Ratio (Mus musculus [1]): 28.1%
- viability at 24 h, 5 µM [3]: 101%
- activity at 7 h, 5 µM (ATP synthase): 99.7%

Compound: S=C(Nc1cccc(Cl)c1)Nc1ncccc1OCc1cccc(Cl)c1
- Activity (Mus musculus [2]): 51.8%
- Ratio (Mus musculus [1]): 38%
- viability at 24 h, 5 µM [3]: 98.3%
- activity at 7 h, 5 µM (ATP synthase): 104%

Compound: CC(C)NC(=S)Nc1nccnc1OCc1ccccc1Cl
- Ratio (Mus musculus [1]): 56.3%

Compound: S=C(Nc1ncccc1OCc1ccccc1Cl)Nc1cccc2ccccc12
- Activity (Mus musculus [2]): 9.5%
- Ratio (Mus musculus [1]): 17.5%
- viability at 24 h, 5 µM [3]: 89.3%
- activity at 7 h, 5 µM (ATP synthase): 100%

Compound: NC(=O)CN1CCCC1=O [PIRACETAM]
- Activity (Mus musculus [2]): 29%
- activity at 7 h, 5 µM (ATP synthase): 88%

Compound: S=C(NCc1ccccc1)Nc1nccnc1OCc1ccccc1Cl
- Activity (Mus musculus [2]): 3.8%
- Ratio (Mus musculus [1]): 5.3%
- viability at 24 h, 5 µM [3]: 105%
- activity at 7 h, 5 µM (ATP synthase): 85.1%

Compound: Cc1ccc(NC(=S)Nc2ncccc2OCc2cccc(Cl)c2)cc1
- Activity (Mus musculus [2]): 22.8%
- Ratio (Mus musculus [1]): 26%
- viability at 24 h, 5 µM [3]: 96.2%
- activity at 7 h, 5 µM (ATP synthase): 94.5%

Compound: S=C(Nc1cccc(Cl)c1)Nc1ncccc1OCc1ccccc1Cl
- Activity (Mus musculus [2]): 22.7%
- Ratio (Mus musculus [1]): 14.2%
- viability at 24 h, 5 µM [3]: 116%
- activity at 7 h, 5 µM (ATP synthase): 103%

Compound: S=C(Nc1cccc(Cl)c1)Nc1ncccc1OCc1ccccc1
- Ratio (Mus musculus [1]): 25.3%
- activity at 7 h, 5 µM (ATP synthase): 68%
